ChEMBL document CHEMBL3872262, “Synthesis of novel C4-benzazole naphthalimide derivatives with potent anti-tumor properties against murine melanoma” (Bioorg Med Chem, 2017)
Active and inactive are the calls of the source. The rule behind the calls is not given here.

How the values were obtained:
[1] = Cytotoxicity against mouse B16F10 cells measured after 2 days by MTS assay; details: B16-F10, 48 h
Homo sapiens [2] = organism: Homo sapiens; experiment: Inhibition of topoisomerase 2 (unknown origin) assessed as DNA intercalation at 10 uM using supercoiled pHOT-1 DNA as substrate measured after 30 mins by agarose gel electrophoresis
Outline: (§1)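 Topoisomerase II drug screening kit. Supercoiled pHOT-1 plasmid incubated with topoisomerase II enzyme plus compound at 37 °C for 30 min, with 100 μM etoposide as positive control. Stopped with 10% SDS, then proteinase K for 15 min at 37 °C. Run on 1% agarose gel, stained with EtBr and viewed under UV.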

B16-F10 = experiment: Antitumor activity against mouse B16F10 cells implanted in C57BL/6 mouse assessed as reduction in lung metastasis at 2 mg/kg, ip administered daily for 1 to 14 days by microscopic method; assay type: functional, organism-based
Outline: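 Female C57BL/6 mice, 6–8 weeks old, injected via tail vein with 2x10^5 B16F10 cells on day 0. Dosing 2 mg/kg ip daily on days 1–14, in 5% DMSO vehicle, with a vehicle control group. Total black lung nodules counted under microscopy on day 14, n=11/group.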

Mus musculus = experiment: Toxicity in C57BL/6 mouse assessed as change in body weight at 2 mg/kg, ip administered daily for 9 days measured during compound dosing; assay type: organism-based; details: in vivo, 216 h
Outline: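 Female C57BL/6 mice, n=5/group, given 2 mg/kg ip daily in 5% DMSO vehicle, with a vehicle control group. Body weights recorded on set days over a 9-day study.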

Homo sapiens [3] = organism: Homo sapiens; experiment: Inhibition of topoisomerase 2 (unknown origin) assessed as DNA intercalation at 100 uM using supercoiled pHOT-1 DNA as substrate measured after 30 mins by agarose gel electrophoresis; outline: as §1

CN(C)CCN1C(=O)c2cccc3cc(N)cc(c23)C1=O [AMONAFIDE]
IC50 [1]: 6.7 µM

CN(C)CCN1C(=O)c2cccc3c(-c4nc5ccccc5o4)ccc(c23)C1=O
IC50 [1]: 7.8 µM | inhibition (Homo sapiens [2]): Active | Activity (B16-F10): Active | Activity (Mus musculus): Non-Toxic

CN(C)CCN1C(=O)c2cccc3c(-c4nc5ccccc5s4)ccc(c23)C1=O
IC50 [1]: 4.5 µM | inhibition (Homo sapiens [2]): Active | inhibition (Homo sapiens [3]): Active | Activity (B16-F10): Active | Activity (Mus musculus): Non-Toxic
